An excerpt weighted towards active compounds, which were near 1.8% of everything screened.
UPR CHOP act: activators of apoptotic CHOP UPR arm, primary screen, cell-based, CHO-CHOP luciferase reporter, luminescence, uHTS | UPR activation; percent of tunicamycin response over DMSO baseline | activation, % at 10 µM | 330,000 compounds, 0.34% hits;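 active = at 10 µM dose, activation of 40% or more, normalized to positive control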;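 note: 100% = tunicamycin at 10 µg/mL and 0% = DMSO alone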
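Assay system: CHO cells with stable CHOP pathway luciferase reporter; Buffer or medium: F12 plus 10% serum; Times: 16-18 h cell attachment, then 6 h compound exposure, 37 °C; Signal: luciferase luminescence; Read-out basis: percent activation relative to tunicamycin control; Control set: tunicamycin high control, DMSO low control.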
CRFBP-R2 block: antagonists of CRF-BP/CRF-R2 complex, primary screen, cell-based, HEK293, calcium dye fluorescence, uHTS | inhibition, % at 11.8 µM | CRF-induced calcium fluorescence | 350,000 compounds, 0.59% hits;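 active = inhibition of the ligand-induced calcium signal above about 50% at the single tested concentration, limit read from the data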
Jurkat NFkB inh: inhibitors of induced NF-kB luciferase reporter, primary screen, TCR NF-kB activation inhibitor project, cell-based, luminescence, uHTS; Jurkat, PMA/ionomycin-induced NF-kB luciferase reporter; inhibition, % at 4 µM; 330,000 compounds, 0.53% hits; in the data active = inhibition above about 50%
697 NFkB inh: inhibitors of PMA/ionomycin-induced NF-kB reporter, 697 cells, primary screen, B-cell NF-kB inhibitor project, cell-based, luminescence, uHTS | inhibition, % at 4 µM | 330,000 compounds, 0.33% hits | 697 B-cell NF-kB luciferase reporter, 16 h; in the data active = inhibition above about 35%
UPR XBP1 act: activators of adaptive XBP1 UPR arm, primary screen, cell-based, CHO-XBP1 luciferase reporter, luminescence, uHTS; IRE1-XBP1 UPR activation; percent of tunicamycin response, DMSO as zero; activation, % at 20 µM; 330,000 compounds, 0.33% hits;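 active = versus positive control, 20 µM dose yields 30% or more activation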;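 note: 100% = tunicamycin at 10 µg/mL and 0% = DMSO only wells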
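Assay system: CHO-XBP1 luciferase reporter cells; Schedule: 6 h treatment, 37 °C; Detection: glow luminescence from Steady-Glo reagent; Benchmarks: high control tunicamycin 10 µg/mL final, low control DMSO vehicle only.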
CHOP UPR conf: activators of apoptotic CHOP UPR arm, confirmation, cell-based, CHO-CHOP luciferase reporter, single concentration | shares compounds with UPR CHOP act | 1,000 compounds, 64% hits | CHO-CHOP cells, CHOP-luciferase reporter luminescence; percent of tunicamycin response, DMSO as zero | AID 463112, 2010 | activation, % at 10 µM; in the data active = activation above about 33%;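 note: 0% = DMSO wells and 100% = tunicamycin 10 µg/mL wells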
XBP1 UPR conf: IRE1-XBP1 UPR arm activators, confirmation, cell-based, CHO-XBP1 luciferase reporter, luminescence, single concentration. activation, % at 20 µM. 1,000 compounds, 63% hits. AID 485299, 2010. shares compounds with UPR XBP1 act;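 active = reporter signal at least 30% of the positive control's activation in two or more of four replicate wells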;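 note: plate controls were DMSO negative control for no effect and tunicamycin 10 µg/mL positive control for full effect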
The depositor's hits bear a star; / = no result shown.

SMILES	UPR CHOP act	CRFBP-R2 block	Jurkat NFkB inh	697 NFkB inh	UPR XBP1 act	CHOP UPR conf	XBP1 UPR conf
O=C(Nc1ccc2c(c1)OCCO2)c1ccc(Br)cc1	4	25	-138	-75	-3	/	/
Cc1ccc(C(=O)c2cc([N+](=O)[O-])ccc2N2CCN(C)CC2)cc1	-1	-20	41	-2	1	/	/
CCOc1ccccc1N=Cc1c(O)n(C)c(=O)n(C)c1=O	1	1	9	11	3	/	/
Cc1ccc(N2CCN(c3ccc(NCc4nc5ccccc5n4C)cc3)CC2)cc1	45*	2	7	-23	66*	37*	89*
Brc1ccc(-c2nnc3ccc(N4CCN(c5ccccc5)CC4)nn23)cc1	54*	12	-19	15	47*	3	2
Nc1ccc2oc(-c3ccc4nc[nH]c4c3)nc2c1	-1	-13	-80	-158	-1	/	/
CCOc1ccc(Cl)cc1S(=O)(=O)N1CCC(C(=O)N2CCCC2)CC1	0	-7	12	3	0	/	/
O=C(C[C@H]1C[C@H](C(=O)N2CCCCC2)[C@@]2(CCc3ccccc3)c3[nH]c4ccc(Cl)cc4c3CCN2C1=O)NCCC1=CCCCC1	55*	-2	/	17	144*	84*	146*
S=C(c1cn(CCOc2ccccc2)c2ccccc12)N1CCCC1	0	-3	9	2	-3	/	/
Nc1ccc2c(Cl)cc(Cl)cc2c1	/	-19	/	/	/	/	/
COc1ccc(C(=O)COC(=O)CCN=C2NS(=O)(=O)c3ccccc32)c(OC)c1	1	-1	16	23	1	/	/
COc1ccc(S(=O)(=O)N(C)CC(=O)NCc2ccccn2)cc1	2	10	4	0	4	/	/
C(=C\n1nnc2ccccc21)/c1ccccn1	0	3	-139	-168	-2	/	/
CCOc1ccc(NC(=O)CCNC(=O)C2CCN(S(=O)(=O)c3ccccc3)CC2)cc1	2	7	4	-13	-2	/	/
O=C(Nc1cccc(-c2nc3cccnc3s2)c1)C1c2ccccc2Oc2ccccc21	281*	-26	7	-30	440*	75*	466*
CCCCN=C1SC(C(=O)Nc2sc3c(c2C(=O)OC)CCC3)C(N)=C1C(=O)N1CCOCC1 (centres undefined)	109*	-8	4	13	166*	2	16
CC(=O)c1ccc(NC(=O)CN2CCCC2)cc1	6	-1	-39	-49	1	/	/
COc1cc(NC(=O)c2n[nH]c(=O)c3ccccc23)cc(OC)c1	0	11	-6	3	0	/	/
O=C(c1ccccc1)N1CCN(c2ncccn2)CC1	-2	3	-4	2	2	/	/
CC(NC(=O)COC(=O)CCC(=O)c1ccc(F)cc1)c1ccccc1 (centres undefined)	1	1	6	-5	0	/	/
CC1(C)Cc2nc3sc4c(NCCO)ncnc4c3cc2CS1	5	13	-18	14	0	/	/
COc1cc(S(=O)(=O)NCC2(N3CCCCC3)CCCCC2)ccc1NC(C)=O	0	4	13	8	1	/	/
CCN(CC)c1ccc(C(=O)OCC(=O)Nc2cc3oc4ccccc4c3cc2OC)cc1	55*	-12	-18	-5	178*	30	121*
O=c1cc(-c2ccccc2)nc(/C=C/c2ccccc2)[nH]1	3	-9	5	9	-1	/	/
COc1ccc(N2CCN(Cc3cc(=O)oc4cc(-c5ccccc5)c(O)cc34)CC2)cc1	116*	2	1	-29	107*	83*	78*
SMILES	UPR CHOP act	CRFBP-R2 block	Jurkat NFkB inh	697 NFkB inh	UPR XBP1 act	CHOP UPR conf	XBP1 UPR conf
O=[N+]([O-])c1ccc(N/N=C/c2cccc(O)c2O)c(S(=O)(=O)N2CCOCC2)c1	133*	9	13	-55	54*	86*	33*
N#C/C(=C\c1ccc(OCc2ccccc2)cc1)C(=O)Nc1nc2c(s1)CCN(Cc1ccccc1)C2	91*	-57	-47	-4	42*	145*	132*
Cc1cccc2sc(NC(=O)c3cc(S(=O)(=O)N(C)C)ccc3N3CCCC3)nc12	63*	-5	-5	-11	55*	47*	78*
CCOC(=O)/C(=C\c1ccccc1)C(=O)c1cc(C(C)=O)c(Nc2ccccc2)s1	139*	-56	20	0	60*	191*	41*
COc1cc(OC)cc(C(=O)NNC(=O)c2ccccn2)c1	-2	7	-11	-12	2	/	/
Nc1c(C(=O)Nc2ccc(S(=O)(=O)N3CCCC3)cc2)sc2nc3ccc(OC(F)(F)F)cc3cc12	311*	-43	-1	-16	194*	72*	162*
C/C(CCC12CC3CC(CC(C3)C1)C2)=N\NC(N)=S	220*	-15	11	20	83*	96*	63*
COc1cc(-c2nc3n(n2)C(c2ccncc2)C2=C(CCCC2=O)N3)cc(OC)c1OC (centres undefined)	1	4	12	10	1	/	/
COc1ccc(N=Cc2c(O)c3ccccc3oc2=O)cc1	128*	21	0	-42	102*	68*	38*
COC(=O)c1ccc(-n2c(C)cc(C(=O)CCl)c2C)cc1	502*	1	-5	24	74*	268*	16
Cc1cc(COc2ccccc2OCc2cc(C)no2)on1	-2	0	1	12	0	/	/
CCc1cc2c(=O)c(-c3cnn(-c4ccccc4)c3)c(C)oc2cc1OCC(=O)Nc1cccc(C)c1	148*	-4	4	-21	75*	78*	121*
O=C(Nc1ccc(NC(=O)c2sc3ccccc3c2Cl)cc1Cl)c1ccco1	63*	8	-45	-70	342*	34*	142*
Nc1ccc(Br)c2cccnc12	-2	2	14	-3	1	/	/
Cc1ccc2nc(NC(=O)c3ccc(-c4nc5ccccc5s4)s3)sc2c1	69*	8	-2	-35	66*	26	89*
Cc1cc(C)c(C(=O)CN2C(=O)NC3(CCC(C)CC3)C2=O)cc1C (centres undefined)	-1	-11	-2	0	6	/	/

Screening results deposited in PubChem BioAssay by Sanford-Burnham Center for Chemical Genomics.
